Measured values published in PMC6764274 (Chemical Science, 2019).
Like-named read-outs stand apart in the source and are kept apart here.

What was measured:
MCF10A spheroids [1] = experiment: Non-tumorigenic spheroid formation inhibition; format: cell-based; details: IC20 value for 5 days
Outline: (§1)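 HMLER-shEcad or MCF10A cells were grown as mammospheres/spheroids with test compound at its IC20 for 5 days. Spheres were assessed by inverted microscope with bright-field imaging (×20), and formation was quantified against untreated cells. SD, Student t-test.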

HMLER-shEcad cells [2] = details: read-out: HMLER-shEcad IC50/nM; 72 h incubation; cited from earlier work
MCF10A spheroids [3] = experiment: Non-tumorigenic spheroid viability; format: cell-based; details: Homo sapiens, MCF-10A, read-out: IC50, MCF10A spheroid viability
[4] = tested on: HMLER-shEcad mammospheres; experiment: Mammosphere formation inhibition; format: cell-based; details: IC20 value for 5 days
Outline: as §1

HMLER cells = experiment: MTT cytotoxicity assay, bulk breast cancer cells; format: cell-based; details: read-out: HMLER IC50/nM
HMLER-shEcad cells [5] = experiment: MTT cytotoxicity assay, breast CSC-enriched cells; format: cell-based; details: read-out: HMLER-shEcad IC50/nM
[6] = tested on: HMLER-shEcad mammospheres; details: cited from earlier work
[7] = 72 h incubation, mean of three independent experiments ± SD

**Q.** With `CC[C@@H](C(=O)[C@@H](C)[C@@H](O)[C@H](C)[C@@H]1O[C@@H]([C@@H](CC)C(=O)O)CC[C@@H]1C)[C@H]1O[C@]2(C=C[C@@H](O)[C@]3(CC[C@@](C)([C@H]4CC[C@](O)(CC)[C@H](C)O4)O3)O2)[C@H](C)C[C@@H]1C` [Salinomycin] as the compound, how does the “decrease in number of MCF10A spheroids formed” value (MCF10A spheroids [1]) read?
**A.** 40%

**Q.** What about the IC50 (HMLER-shEcad cells [2]) of the same compound?
**A.** 4200 ± 400 nM

**Q.** What about the IC50 (MCF10A spheroids [3]) of the same compound?
**A.** 14900 ± 500 nM

**Q.** What about the “decrease in number of HMLER-shEcad mammospheres formed compared to the untreated control” value [4] of the same compound?
**A.** 53%

**Q.** For `N.N.[Cl][Pt][Cl]` [Cisplatin], which IC50 (HMLER cells; [7]) is on record?
**A.** 2565 ± 21 nM

**Q.** And the IC50 (HMLER-shEcad cells [5]; [7])?
**A.** 5640 ± 304 nM

**Q.** Which IC50 (HMLER cells; [7]) does the source give for `Cc1cnc2c(ccc3c(C)c(C)cnc32)c1C.[Cl][Mn][Cl]` [Mn(3,4,7,8-tetramethyl-1,10-phenanthroline)Cl2] here?
**A.** 163 ± 21 nM

**Q.** And the IC50 (HMLER-shEcad cells [5]; [7])?
**A.** 170 ± 14 nM

**Q.** For `Cc1cnc2c(ccc3c(C)c(C)cnc32)c1C` [3,4,7,8-Tetramethyl-1,10-phenanthroline], which IC50 (HMLER cells; 72 h) is on record?
**A.** 785 ± 10 nM

**Q.** And the IC50 (HMLER-shEcad cells [5]; 72 h)?
**A.** 720 ± 84 nM

**Q.** With `O=C(O)Cc1ccccc1Nc1c(Cl)cccc1Cl` [Diclofenac] as the compound, how does the “effect on number or size of HMLER-shEcad mammospheres formed” value [6] read?
**A.** does not significantly affect

**Q.** Which IC50 (HMLER-shEcad cells [5]; [7]) does the source give for `[Cl][Mn][Cl]` [MnCl2·4H2O] here?
**A.** 7760 ± 318 nM
